Experimental data reported in ChEMBL document CHEMBL4689842, “EUbOPEN Chemogenomics Library wave 1” (2021).
Values joined by “and” are separate entries in the source; they are usually repeats but may differ in a detail not shown here. Identical values can stand only once.

System: HEK-293T
Assay: Multiplex assay against HEK293T;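 on Population Tubulin-Different-Phenotype (%): share of the cells with healthy nuclei that show this phenotype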
Format: toxicity, cell-based
Settings: human
Summary of the method: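 Live cells carried four stains from seeding: Hoechst33342, BioTracker Green Microtubule Cytoskeleton Dye, MitoTracker Red and Annexin V Alexa Fluor 680. They were imaged on a CQ1 microscope at 37°C and 5% CO2 after compound addition. Using CellPathfinder machine-learning gating, cells were split into Hoechst high-intensity objects or normal cells, normal cells into healthy, pyknosed or fragmented nuclei, and pyknosed cells into mitotic or apoptotic; tubulin, mitochondrial-mass and membrane-permeability phenotypes are per cents of healthy-nucleus cells.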

[1] = 12 h, 1 µM, compound concentration 1 uM, replicate 1
[2] = 12 h, 1 µM, compound concentration 1 uM, replicate 2
[3] = 12 h, 10 µM, compound concentration 10 uM, replicate 1
[4] = 12 h, 10 µM, compound concentration 10 uM, replicate 2
[5] = 24 h, 1 µM, compound concentration 1 uM, replicate 1
[6] = 24 h, 1 µM, compound concentration 1 uM, replicate 2
[7] = 24 h, 10 µM, compound concentration 10 uM, replicate 1
[8] = 24 h, 10 µM, compound concentration 10 uM, replicate 2

CC(=O)O[C@H]1C(=O)[C@@]2(C)[C@H]([C@H](OC(=O)c3ccccc3)[C@]3(O)C[C@H](OC(=O)[C@H](O)[C@@H](NC(=O)c4ccccc4)c4ccccc4)C(C)=C1C3(C)C)[C@]1(OC(C)=O)CO[C@@H]1C[C@@H]2O [PACLITAXEL]
Population Apoptotic (%) [1]: 21% and 24% | Population Fragmented Nuclei (%) [1]: 12% and 13% | Population Healthy Nuclei (%) [1]: 71% and 68% | Population Hoechst High Intensity Objects (%) [1]: 10% and 14% | Population Membrane Permeable-Phenotype (%) [1]: 4% | Population Mitochondria Different-Phenotype (%) [1]: 3% and 4% | Population Mitotic Cells (%) [1]: 78% and 75% | Population Normal (%) [1]: 89% and 85% | Population Pyknosed Nuclei (%) [1]: 15% and 18% | Population Tubulin-Different-Phenotype (%) [1]: 2% | Population Apoptotic (%) [2]: 7% and 10% | Population Fragmented Nuclei (%) [2]: 10% and 8% | Population Healthy Nuclei (%) [2]: 85% and 87% | Population Hoechst High Intensity Objects (%) [2]: 1% | Population Membrane Permeable-Phenotype (%) [2]: 1% and 0% | Population Mitochondria Different-Phenotype (%) [2]: 5% | Population Mitotic Cells (%) [2]: 92% and 89% | Population Normal (%) [2]: 98% | Population Pyknosed Nuclei (%) [2]: 3% and 4% | Population Apoptotic (%) [3]: 23% [middle of 4 runs] | Population Fragmented Nuclei (%) [3]: 15% and 13% and 11% and 10% | Population Healthy Nuclei (%) [3]: 69% and 72% and 76% and 75% | Population Hoechst High Intensity Objects (%) [3]: 11% and 7% and 8% | Population Membrane Permeable-Phenotype (%) [3]: 8% and 5% and 4% | Population Mitochondria Different-Phenotype (%) [3]: 5% and 4% and 3% | Population Mitotic Cells (%) [3]: 80% and 77% and 72% and 76% | Population Normal (%) [3]: 88% and 92% and 91% | Population Pyknosed Nuclei (%) [3]: 14% [middle of 4 runs] | Population Tubulin-Different-Phenotype (%) [3]: 2% and 3% | Population Apoptotic (%) [4]: 12% and 6% and 9% | Population Fragmented Nuclei (%) [4]: 8% and 14% | Population Healthy Nuclei (%) [4]: 86% and 81% and 85% | Population Hoechst High Intensity Objects (%) [4]: 1% and 3% and 2% | Population Membrane Permeable-Phenotype (%) [4]: 1% and 0% | Population Mitochondria Different-Phenotype (%) [4]: 7% | Population Mitotic Cells (%) [4]: 87% and 93% and 90% | Population Normal (%) [4]: 98% and 96% and 97% | Population Pyknosed Nuclei (%) [4]: 4% and 3% | Population Tubulin-Different-Phenotype (%) [4]: 4% and 1% | Population Apoptotic (%) [5]: 10% and 29% | Population Fragmented Nuclei (%) [5]: 12% and 13% | Population Healthy Nuclei (%) [5]: 79% | Population Hoechst High Intensity Objects (%) [5]: 7% and 8% | Population Membrane Permeable-Phenotype (%) [5]: 8% and 7% | Population Mitochondria Different-Phenotype (%) [5]: 2% and 4% | Population Mitotic Cells (%) [5]: 89% and 70% | Population Normal (%) [5]: 92% and 91% | Population Pyknosed Nuclei (%) [5]: 8% and 7% | Population Tubulin-Different-Phenotype (%) [5]: 2% and 4% | Population Apoptotic (%) [6]: 7% | Population Fragmented Nuclei (%) [6]: 24% and 32% | Population Healthy Nuclei (%) [6]: 73% and 65% | Population Hoechst High Intensity Objects (%) [6]: 3% and 4% | Population Membrane Permeable-Phenotype (%) [6]: 5% and 3% | Population Mitochondria Different-Phenotype (%) [6]: 1% and 0% | Population Mitotic Cells (%) [6]: 92% | Population Normal (%) [6]: 96% and 95% | Population Pyknosed Nuclei (%) [6]: 1% | Population Apoptotic (%) [7]: 22% [middle of 4 runs] | Population Fragmented Nuclei (%) [7]: 15% [middle of 4 runs] | Population Healthy Nuclei (%) [7]: 80% and 78% and 81% and 79% | Population Hoechst High Intensity Objects (%) [7]: 5% and 3% and 6% | Population Membrane Permeable-Phenotype (%) [7]: 10% and 7% | Population Mitochondria Different-Phenotype (%) [7]: 2% and 3% | Population Mitotic Cells (%) [7]: 77% and 76% and 82% and 79% | Population Normal (%) [7]: 94% and 96% and 93% | Population Pyknosed Nuclei (%) [7]: 4% and 5% and 6% and 7% | Population Tubulin-Different-Phenotype (%) [7]: 4% and 5% | Population Fragmented Nuclei (%) [8]: 30% [middle of 4 runs] | Population Healthy Nuclei (%) [8]: 73% and 69% and 60% and 67% | Population Hoechst High Intensity Objects (%) [8]: 4% | Population Membrane Permeable-Phenotype (%) [8]: 3% and 2% | Population Mitochondria Different-Phenotype (%) [8]: 1% and 0% | Population Mitotic Cells (%) [8]: 87% and 96% and 93% and 98% | Population Normal (%) [8]: 95% | Population Pyknosed Nuclei (%) [8]: 1% and 2% | Population Tubulin-Different-Phenotype (%) [8]: 2%
